In the library only some 3.2% were active in any assay of this set; here they are far more common.
MLL AF4-AF9 inh: MLL-AF4/AF9 protein interaction inhibition | AID 651704 | 0.47% of 350,000 active | P42568 | inhibition, % at 10 µM | AlphaScreen, biotin-AF4 peptide binding to FLAG-AF9;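 active = every replicate reaching a set inhibition limit, whatever the replicate mean, cut at about 25% in these data; inconclusive = mean inhibition reaches that limit but some replicates miss it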;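 note: 0% = plate neutral control median and 100% = total signal loss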
Target sequence (P42568 whole entry, looked up): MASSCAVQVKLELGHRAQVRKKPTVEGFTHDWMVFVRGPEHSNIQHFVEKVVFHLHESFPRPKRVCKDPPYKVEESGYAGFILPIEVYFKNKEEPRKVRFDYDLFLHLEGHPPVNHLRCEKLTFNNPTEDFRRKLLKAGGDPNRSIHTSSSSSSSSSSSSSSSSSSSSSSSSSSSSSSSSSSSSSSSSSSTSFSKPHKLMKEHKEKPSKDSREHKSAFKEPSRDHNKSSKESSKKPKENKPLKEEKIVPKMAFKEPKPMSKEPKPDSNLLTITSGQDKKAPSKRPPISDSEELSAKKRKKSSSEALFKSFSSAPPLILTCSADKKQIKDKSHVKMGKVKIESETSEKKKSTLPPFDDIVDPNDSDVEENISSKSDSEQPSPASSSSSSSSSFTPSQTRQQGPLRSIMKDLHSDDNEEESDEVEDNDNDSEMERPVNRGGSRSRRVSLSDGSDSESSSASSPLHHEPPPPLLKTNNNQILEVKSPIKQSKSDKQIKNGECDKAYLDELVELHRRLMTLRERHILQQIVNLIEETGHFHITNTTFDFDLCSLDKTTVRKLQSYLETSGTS
PfHsp90 set2: growth inhibition of yeast expressing Plasmodium Hsp90; AID 504621; S. cerevisiae expressing PfHsp90, BacTiter-Glo ATP, 48 h; yeast lacking PDR1 and PDR3 efflux regulators; inhibition, % at 9.4 µM; 0.32% of 310,000 active;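 active = every replicate shows inhibition above about 80%, whatever the replicate mean, limit read from the data; inconclusive = mean inhibition reaches the set limit but some replicate falls short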;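 note: 0% = DMSO neutral controls and 100% = 20 µM radicicol positive controls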
S100A4 inh HTS: inhibitors of human S100A4 binding to myosin IIA peptide | S100A4/TAMRA-MyoIIA peptide fluorescence polarization | inhibition, % at 10.7 µM | 0.14% of 360,000 active | AID 652163;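 active = mean inhibition of at least 70% across replicates, with every replicate also reaching that level; inconclusive = mean inhibition reaches 70% but some replicates fall short; inactive = mean inhibition below 70%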
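Material: human S100A4 monomer with TAMRA-labelled myosin IIA peptide; buffer or medium: HEPES pH 7.2 with CaCl2, KCl, NaCl, DTT, Triton; compound dosing: one concentration per compound; schedule: 5 min incubation before reading; benchmarks: neutral control DMSO, positive control TFP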
rRNA inh HTS: selective bacterial rRNA inhibition in E. coli; GFP signal change (wild-type ribosome), % (test concentration not listed); E. coli WT GFP vs humanized-ribosome RFP mutants, fluorescence, 24 h; stronger effect = lower value; DMSO median 0, no signal -100; 1.6% of 350,000 active; AID 720706;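 active = significant combined selectivity score with lowered wild-type GFP, culture density cut under 30%, mutant RFP and density less affected; inactive = any of these conditions unmet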
DENV2 CPE rescue: protects cells from dengue virus 2 cytopathic effect; DENV2-infected cells, cytopathic effect rescue, plate reader; 1.7% of 350,000 active; CPE inhibition, % at 9.99 µM; in the data active = CPE inhibition above about 20%, passing the limit was not always enough; inconclusive = no clear call, values can overlap the other calls; tested in BHK-21 cells;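 note: 0% = median of neutral control wells and 100% = median of positive control wells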
Cneo AK release: Cryptococcus neoformans lysis via adenylate kinase release. C. neoformans lysis, adenylate kinase release luminescence, 4 h; normalised: neutral wells 0, clomiphene wells 100. lysis activity, % at 15 µM. 0.2% of 360,000 active. AID 651654;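 active = mean lysis activity across replicates of at least 80%, whatever share of replicates individually reach that level; inactive = mean lysis activity below 80%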
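Assay system: Cryptococcus neoformans yeast cells / Dosing: single-point compound dose / Timing: 4 h at 37 °C static, read 1 h later / Measured by: luminescence of released adenylate kinase using an AK detection reagent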
The depositor's hits bear a star.

How did O=C(NC1CCCCC1)[C@H]1[C@H](CO)[C@H]2Cn3c(cccc3=O)[C@@H]1N2Cc1cccnc1 do in these assays?
MLL AF4-AF9 inh: 0; S100A4 inh HTS: 1; rRNA inh HTS: 0; DENV2 CPE rescue: 10; Cneo AK release: 27

Results for C[C@H](CO)N1C[C@H](C)[C@H](CN(C)Cc2ccc(-c3ccccc3)cc2)Oc2ccc(NC(=O)CCCCCC(=O)Nc3ccccc3N)cc2CC1=O ?
MLL AF4-AF9 inh: 1; S100A4 inh HTS: 0; rRNA inh HTS: -3; DENV2 CPE rescue: 2; Cneo AK release: -1

How did CCOc1ccc(/C=C2\SC(=S)NC2=O)cc1OC do in these assays?
MLL AF4-AF9 inh: 0; PfHsp90 set2: -43; S100A4 inh HTS: 5; rRNA inh HTS: -7; DENV2 CPE rescue: -2; Cneo AK release: -3

Results for O=C(N[C@H]1CC[C@@H](CCn2cc(-c3ccccc3)nn2)O[C@H]1CO)c1ccccc1F ?
MLL AF4-AF9 inh: 1; S100A4 inh HTS: -1; rRNA inh HTS: -3; DENV2 CPE rescue: -9; Cneo AK release: 1

How did C[C@H]1CCCCO[C@H](CN(C)C(=O)Nc2ccc(F)cc2)[C@@H](C)CN([C@@H](C)CO)C(=O)c2cc(NC(=O)Nc3cccc4ccccc34)ccc2O1 do in these assays?
MLL AF4-AF9 inh: -1; S100A4 inh HTS: 2; rRNA inh HTS: 3; DENV2 CPE rescue: -2; Cneo AK release: -4

Results for Cc1cccc(N2CCN(C(=O)CCC(=O)N3Cc4ccccc4Oc4ncccc43)CC2)c1C ?
MLL AF4-AF9 inh: 47*; PfHsp90 set2: 11; S100A4 inh HTS: -19; rRNA inh HTS: -25; DENV2 CPE rescue: 1; Cneo AK release: 2

What do the screens show for `Cc1c(N=Cc2cc(Br)cc(Br)c2O)cccc1C(=O)O`?
MLL AF4-AF9 inh: 0; PfHsp90 set2: 102*; S100A4 inh HTS: -6; rRNA inh HTS: 4; DENV2 CPE rescue: 0

How did CCN(CC)C(=O)COc1ccc2c(-c3ccc(OC)cc3)cc(=O)oc2c1 do in these assays?
MLL AF4-AF9 inh: -2; PfHsp90 set2: -6; S100A4 inh HTS: -3; rRNA inh HTS: -22*; DENV2 CPE rescue: 12; Cneo AK release: -1

What do the screens show for `C[C@@H]1CN([C@@H](C)CO)C(=O)c2cc(N(C)C)ccc2O[C@H]1CN(C)C(=O)Nc1ccc2c(c1)OCO2`?
MLL AF4-AF9 inh: -3; S100A4 inh HTS: -2; rRNA inh HTS: -1; DENV2 CPE rescue: 40*; Cneo AK release: 1

Results for COc1ccc2c3c([nH]c2c1)[C@@H](CO)N(C(C)=O)CC31CN(C(=O)c2ccc3c(c2)OCO3)C1 ?
MLL AF4-AF9 inh: 18; S100A4 inh HTS: 2; rRNA inh HTS: 2; DENV2 CPE rescue: -2

Results for O=C(/C=C/c1ccc(F)cc1)NC(=S)NNC(=O)c1cnccn1 ?
MLL AF4-AF9 inh: 3; PfHsp90 set2: 108*; S100A4 inh HTS: -2; rRNA inh HTS: -49; DENV2 CPE rescue: -21

Results for C[C@@H]1CN([C@H](C)CO)C(=O)c2cccc(NC(=O)Nc3ccc(F)cc3)c2O[C@H]1CN(C)Cc1ccc(C(=O)Nc2ccccc2N)cc1 ?
MLL AF4-AF9 inh: -1; S100A4 inh HTS: -3; rRNA inh HTS: 1; DENV2 CPE rescue: 0

Results for C[C@H](CO)N1C[C@H](C)[C@H](CN(C)S(=O)(=O)c2ccc(F)cc2)Oc2c(NC(=O)c3cnccn3)cccc2C1=O ?
MLL AF4-AF9 inh: -5; S100A4 inh HTS: 1; rRNA inh HTS: -3; DENV2 CPE rescue: -3

How did C[C@@H]1CN([C@H](C)CO)S(=O)(=O)c2ccc(-c3cncnc3)cc2O[C@H]1CN(C)C do in these assays?
MLL AF4-AF9 inh: -4; S100A4 inh HTS: 4; rRNA inh HTS: 8; DENV2 CPE rescue: 34*; Cneo AK release: -1

What do the screens show for `COC(=O)C[C@H]1C[C@H]2c3cc(NS(=O)(=O)c4ccc(F)cc4)ccc3O[C@H]2[C@H](CO)O1`?
MLL AF4-AF9 inh: 2; S100A4 inh HTS: -2; rRNA inh HTS: 1; DENV2 CPE rescue: 5; Cneo AK release: -2

How did O=C(NCCO)c1ccc2c3n(nc2c1)-c1ccccc1CO3 do in these assays?
PfHsp90 set2: 6; S100A4 inh HTS: -1; rRNA inh HTS: 2; DENV2 CPE rescue: 69*; Cneo AK release: 0

Compound activity from PubChem.
